According to ChEMBL document CHEMBL1140751, “Novel sst5-selective somatostatin dicarba-analogues: synthesis and conformation-affinity relationships” (J Med Chem, 2008):
pIC50: −log10 of the molar value. Numbered stars: 1 amine (or outer) side, 2 acyl side, 3 side chain; on linkers, the order of the positions; unused ones are H or OH. Bridge positions count the residues as written; N and C are the ends. Square brackets hold non-standard residues; d marks the D form. Peptide text beside a SMILES is read from it. Phe(Nα-(CH2)3CO) = O=C([C@H](Cc1ccccc1)N(CCCC(=O)[*:3])[*:1])[*:2]; N(2-aminoethyl)Phe = O=C([C@H](Cc1ccccc1)N(CCN[*:3])[*:1])[*:2]

Tests used:
[1] = target: Somatostatin receptor type 1 (Homo sapiens, UniProt P30872); test: Displacement of [125I](Leu8,D-Trp22,Tyr25)-SRIF28 from human sst1 receptor
Chain of Somatostatin receptor type 1 (P30872 whole entry): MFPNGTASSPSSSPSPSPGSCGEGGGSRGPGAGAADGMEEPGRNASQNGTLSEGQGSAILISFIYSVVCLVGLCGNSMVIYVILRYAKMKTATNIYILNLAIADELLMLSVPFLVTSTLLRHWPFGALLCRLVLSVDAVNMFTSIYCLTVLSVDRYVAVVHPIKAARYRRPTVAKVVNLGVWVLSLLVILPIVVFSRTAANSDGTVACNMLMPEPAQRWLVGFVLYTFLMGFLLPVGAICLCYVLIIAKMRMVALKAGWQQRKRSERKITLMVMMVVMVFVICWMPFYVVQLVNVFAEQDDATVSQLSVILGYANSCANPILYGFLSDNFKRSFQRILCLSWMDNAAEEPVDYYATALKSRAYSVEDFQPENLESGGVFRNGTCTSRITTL
Outline: (§1)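 Membranes came from CHO-K1 and CCL39 cells stably expressing the human sst1–sst5 receptors. Receptor autoradiography was performed on 20 µm pellet sections mounted on slides. IC50 was derived from signal quantified by computer-assisted image processing.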

[2] = target: T1, Somatostatin receptor type 5 (Homo sapiens, UniProt P35346); test: Displacement of [125I](Leu8,D-Trp22,Tyr25)-SRIF28 from human sst5 receptor; outline: as §1
T1 sequence (P35346 whole entry): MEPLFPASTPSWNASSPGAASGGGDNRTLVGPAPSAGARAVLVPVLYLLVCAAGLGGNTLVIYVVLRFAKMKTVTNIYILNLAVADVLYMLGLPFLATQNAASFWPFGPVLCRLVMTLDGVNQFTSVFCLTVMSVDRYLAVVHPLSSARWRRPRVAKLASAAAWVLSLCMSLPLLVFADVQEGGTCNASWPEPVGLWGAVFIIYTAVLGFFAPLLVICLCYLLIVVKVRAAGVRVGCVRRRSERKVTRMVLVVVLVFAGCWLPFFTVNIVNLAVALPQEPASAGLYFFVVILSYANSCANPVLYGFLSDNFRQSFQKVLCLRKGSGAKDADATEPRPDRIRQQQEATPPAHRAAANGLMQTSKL

[3] = target: Somatostatin receptor type 4 (Homo sapiens, UniProt P31391); test: Displacement of [125I](Leu8,D-Trp22,Tyr25)-SRIF28 from human sst4 receptor; outline: as §1
Chain of Somatostatin receptor type 4 (P31391 whole entry): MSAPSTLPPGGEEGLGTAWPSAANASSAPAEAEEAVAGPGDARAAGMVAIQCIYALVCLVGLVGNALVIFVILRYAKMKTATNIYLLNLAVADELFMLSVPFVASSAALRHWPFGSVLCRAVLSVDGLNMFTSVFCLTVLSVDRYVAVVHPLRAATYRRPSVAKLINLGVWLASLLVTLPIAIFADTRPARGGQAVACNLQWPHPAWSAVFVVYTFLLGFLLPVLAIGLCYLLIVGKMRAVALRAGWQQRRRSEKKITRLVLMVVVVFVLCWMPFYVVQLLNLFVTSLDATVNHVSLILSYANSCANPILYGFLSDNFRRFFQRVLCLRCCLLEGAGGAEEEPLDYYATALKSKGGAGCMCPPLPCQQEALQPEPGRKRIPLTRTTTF

[4] = target: Somatostatin receptor type 3 (Homo sapiens, UniProt P32745); test: Displacement of [125I](Leu8,D-Trp22,Tyr25)-SRIF28 from human sst3 receptor; outline: as §1
Chain of Somatostatin receptor type 3 (P32745 whole entry): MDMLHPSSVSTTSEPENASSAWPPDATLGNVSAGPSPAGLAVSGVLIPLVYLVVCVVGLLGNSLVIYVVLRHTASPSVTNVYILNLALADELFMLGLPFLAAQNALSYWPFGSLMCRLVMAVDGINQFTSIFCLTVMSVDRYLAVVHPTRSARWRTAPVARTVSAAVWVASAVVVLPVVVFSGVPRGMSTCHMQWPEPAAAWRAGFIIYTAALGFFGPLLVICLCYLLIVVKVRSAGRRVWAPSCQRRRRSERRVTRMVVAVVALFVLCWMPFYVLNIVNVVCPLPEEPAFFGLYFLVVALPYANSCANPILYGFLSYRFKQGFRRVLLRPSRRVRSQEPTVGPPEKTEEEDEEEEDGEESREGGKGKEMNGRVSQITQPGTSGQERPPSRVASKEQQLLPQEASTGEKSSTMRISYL

[5] = target: Somatostatin receptor type 2 (Homo sapiens, UniProt P30874); test: Displacement of [125I](Leu8,D-Trp22,Tyr25)-SRIF28 from human sst2 receptor; outline: as §1
Chain of Somatostatin receptor type 2 (P30874 whole entry): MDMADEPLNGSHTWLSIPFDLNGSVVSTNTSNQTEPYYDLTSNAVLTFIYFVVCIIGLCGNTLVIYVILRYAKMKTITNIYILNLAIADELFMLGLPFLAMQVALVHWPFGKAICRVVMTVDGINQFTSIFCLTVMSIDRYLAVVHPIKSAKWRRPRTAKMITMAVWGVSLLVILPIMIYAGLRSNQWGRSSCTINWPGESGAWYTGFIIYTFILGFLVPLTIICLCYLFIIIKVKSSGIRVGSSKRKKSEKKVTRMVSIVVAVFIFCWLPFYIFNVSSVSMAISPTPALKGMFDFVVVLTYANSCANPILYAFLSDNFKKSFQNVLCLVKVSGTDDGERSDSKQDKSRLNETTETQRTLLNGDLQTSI

[6] = target: T1, Somatostatin receptor type 5; test: Binding affinity to sst5 receptor

Row | Structure (SMILES) | pIC50 [1] | pIC50 [2] | pIC50 [3] | pIC50 [4] | pIC50 [5] | pIC50 [6]
1 | C[C@@H](O)[C@@H]1NC(=O)[C@H](CCCCN)NC(=O)[C@@H](Cc2c[nH]c3ccccc23)NC(=O)[C@H](Cc2ccccc2)NC(=O)[C@@H](NC(=O)[C@H](N)Cc2ccccc2)CCCC[C@@H](C(=O)N[C@H](CO)[C@@H](C)O)NC1=O | < 6.00 | 6.69 | 6.67 | < 6.00 | 7.31 | –
2 | C[C@H](N)COC(=O)[C@H](CCCCN)NC(=O)Cc1c(-c2ccc3ccccc3c2)[nH]c2c1ccc1ccccc12 | – | – | – | – | – | 9.40
3 | C[C@@H](O)[C@@H]1NC(=O)[C@H](CCCCN)NC(=O)[C@@H](Cc2c[nH]c3ccccc23)NC(=O)[C@H](Cc2ccccc2)NC(=O)[C@@H](NC(=O)[C@H](N)Cc2ccccc2)C/C=C\C[C@@H](C(=O)N[C@H](CO)[C@@H](C)O)NC1=O | < 6.00 | 7.55 | 6.39 | < 6.00 | 7.36 | –
4 | CC(C)[C@@H]1NC(=O)[C@H](CCCCN)NC(=O)[C@@H](Cc2c[nH]c3ccccc23)NC(=O)[C@H](Cc2ccc(O)cc2)NC(=O)[C@H](Cc2ccccc2)NCCNC(=O)CCCN([C@@H](Cc2ccccc2)C(=O)N[C@H](C(N)=O)[C@@H](C)O)C1=O (H-[N(2-aminoethyl)Phe]Y[dW]KV[Phe(Nα-(CH2)3CO)]T-NH2; lactam 1-6) | – | – | – | – | – | 7.17
5 | C[C@@H](O)[C@@H](CO)NC(=O)[C@@H]1C/C=C\C[C@H](NC(=O)[C@H](N)Cc2ccccc2)C(=O)N[C@@H](Cc2ccccc2)C(=O)N[C@H](Cc2c[nH]c3ccccc23)C(=O)N[C@@H](CCCCN)C(=O)N[C@@H](Cc2ccccc2)C(=O)N1 | 6.02 | 6.69 | 6.85 | < 6.00 | < 6.00 | –
